Experiment [1] concerns Candida albicans. The experiment is described as follows: Growth inhibition of Candida albicans ATCC 10231 at 15.62 ug/ml incubated for 48 hrs under dark condition by broth microdilution assay relative to amphotericin B. Format: functional. The note with it: ATCC 10231, 48 h, read-out: GI. Summed up: (§1)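 Yeast broth microdilution (CLSI M27-A3), RPMI-1640, inoculum 1-5 x 10^3 CFU/mL, DMSO ≤1%, 48 h at 30 °C in a moist, dark chamber. […]. Triplicate; amphotericin B as positive control.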

Experiment [2] relates to Candida albicans. The experiment can be described thus: Antifungal activity against Candida albicans ATCC 10231 incubated for 48 hrs under dark condition by broth microdilution assay. Type of experiment: functional. The note with it: ATCC 10231, 48 h. A digest of the protocol:
(§2)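 Broth microdilution per CLSI M27-A3 in RPMI-1640. Inocula adjusted to 1-5 x 10^3 CFU/mL. Stocks in DMSO (≤1%), final 3.9-250.0 µg/mL. Incubated 48 h at 30 °C in a moist, dark chamber, read at OD 405. % inhibition computed from growth and sterility control wells, run in triplicate. MIC80/MIC50 taken from four-parameter logistic concentration-response curves; amphotericin B as positive control.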
A general note: Broth dilution looks for growth in wells or tubes with falling amounts of substance.

Experiment [3] can be described thus: Antioxidant activity assessed as DPPH radical scavenging activity incubated for 30 mins under dark condition. Format: functional. Summed up:
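DPPH (100 µM) in ethanolic medium, stirred 30 min in the dark, absorbance at 517 nm. Compound varied from 0 to 160 µg/mL to find the concentration scavenging 50% of radicals. Three independent experiments, each in triplicate.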

Experiment [4] is described as follows: Antioxidant activity assessed as fluorescent light-induced superoxide anion scavenging activity incubated for 10 mins by nitroblue tetrazolium dye based assay. Format: functional. Summed up: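 Riboflavin/light superoxide system: 50 mM phosphate pH 7.8, 13 mM L-methionine, 75 µM NBT, 100 µM EDTA, 2 µM riboflavin, compound 0-200 µg/mL. Fluorescent light for 10 min at 25 °C, dark controls, scavenging measured at 575 nm. Resveratrol as reference.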

Experiment [5] concerns Candida albicans. The experiment can be described thus: Growth inhibition of Candida albicans ATCC 10231 at 7.81 ug/ml incubated for 48 hrs under dark condition by broth microdilution assay relative to amphotericin B. Format: functional. The note with it: ATCC 10231, 48 h, read-out: GI. A digest of the protocol: as §1
Experiment [6] has as its system Candida albicans. The experiment is described as follows: Growth inhibition of Candida albicans ATCC 10231 at 62.5 ug/ml incubated for 48 hrs under dark condition by broth microdilution assay relative to amphotericin B. Format: functional. The note with it: ATCC 10231, 48 h, read-out: GI. A digest of the protocol: as §1
The nature of experiment [7]: Antifungal activity against Cryptococcus neoformans ATCC 32264 incubated for 48 hrs under dark condition by broth microdilution assay. Format: functional. A digest of the protocol: as §2
Experiment [8] can be described thus: Antioxidant activity assessed as DPPH radical scavenging activity at 160 uM incubated for 30 mins under dark condition. Format: functional. Summed up: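 Compound at 160 µM incubated with 100 µM DPPH in ethanolic medium, stirred in the dark for 30 min, read at 517 nm. Resveratrol as positive control. Three independent experiments, each in triplicate.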
Experiment [9] has as its system Candida albicans. The experiment is described as follows: Growth inhibition of Candida albicans ATCC 10231 at 3.9 ug/ml incubated for 48 hrs under dark condition by broth microdilution assay relative to amphotericin B. Type of experiment: functional. The note with it: ATCC 10231, 48 h, read-out: GI. A digest of the protocol: as §1
Experiment [10] in a line: Antioxidant activity assessed as fluorescent light-induced superoxide anion scavenging activity at 160 uM incubated for 10 mins by nitroblue tetrazolium dye based assay. Type of experiment: functional. Summed up:
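Superoxide generated photochemically in 50 mM phosphate buffer pH 7.8 with 13 mM L-methionine, 75 µM nitroblue tetrazolium, 100 µM EDTA and 2 µM riboflavin. Compound at 160 µM. 10 min at 25 °C under fluorescent light; dark controls. Read at 575 nm. Resveratrol as positive control; three independent experiments in triplicate.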

Experiment [11] has as its system Candida albicans. The experiment is described as follows: Growth inhibition of Candida albicans ATCC 10231 at 31.25 ug/ml incubated for 48 hrs under dark condition by broth microdilution assay relative to amphotericin B. The note with it: ATCC 10231, 48 h, read-out: GI. Type of experiment: functional. A digest of the protocol: as §1
Experiment [12] deals with Candida albicans. The experiment is described as follows: Growth inhibition of Candida albicans ATCC 10231 at 250 ug/ml incubated for 48 hrs under dark condition by broth microdilution assay relative to amphotericin B. The note with it: ATCC 10231, 48 h, read-out: GI. Format: functional. Summed up: as §1
Experiment [13] concerns Candida albicans. The experiment is described as follows: Growth inhibition of Candida albicans ATCC 10231 at 125 ug/ml incubated for 48 hrs under dark condition by broth microdilution assay relative to amphotericin B. Type of experiment: functional. The note with it: ATCC 10231, 48 h, read-out: GI. A digest of the protocol:
as §1

Experiment [14] can be described thus: Antiproliferative activity against human NCI-H226 cells harboring TP53 mutant after 24 hrs by MTT assay. Format: functional, cell-based. The note with it: NCI-H226, 24 h. A digest of the protocol:
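Cells grown in medium with 10% foetal bovine serum and 1% L-glutamine at 37 °C, 5% CO2, seeded at 1 x 10^5 cells/well. Exposed to compound at 1.0-1,000 µg/mL for 24 h. MTT added, absorbance read at 540 nm 3 h later. IC50 obtained by non-linear regression of viability data.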
On the technique in general: Formazan colour is commonly taken as a measure of viable cells.

Values after ≈ are worked out from the molar mass of the structure shown. Active and inactive are the calls of the source. No cut-off for these calls is given here.

One may read the MIC50 as the lowest concentration that inhibits either 50% of growth or 50% of the strains tested, depending on the study. A higher MIC50 goes with lower susceptibility. Usually MIC80 stands for an inhibitory concentration at the 80% level, which refers to growth in some studies and to a panel of isolates in others. Broadly, the IC50 is the concentration that gives 50% inhibition. A high value points to a need for much substance.

As for `Oc1ccc2nc(-c3ccccc3)cc(-c3ccccc3)c2c1`, the inhibition of growth at 15.62 µg/mL in the experiment on Candida albicans [1] was 0%. In addition, the MIC50 was found to be 250 µg/mL (≈ 841 µM) in the experiment on Candida albicans [2] and 125 µg/mL (≈ 420 µM) in experiment [7]. For the same molecule, the MIC80 is more than 250 µg/mL in the experiment with Candida albicans [2] and 250 µg/mL (≈ 841 µM) in experiment [7]. For the same molecule, the SC50 in experiment [3] and in experiment [4] was more than 250 µM in each case. In the experiment on Candida albicans [5], the inhibition of growth at 7.81 µg/mL is 0%. In addition, the inhibition of growth at 62.5 µg/mL with Candida albicans [6] was found to be 0%. Besides, the Activity in experiment [8] was 70 to 85%. The inhibition of growth at 3.9 µg/mL in the experiment with Candida albicans [9] was found to be 0%. The result in [10] was Active. Further, in the experiment on Candida albicans [11], the inhibition of growth at 31.25 µg/mL was found to be 0%. Besides, the inhibition of growth at 250 µg/mL in the experiment with Candida albicans [12] amounted to 12.2%. Further, the inhibition of growth at 125 µg/mL in the experiment with Candida albicans [13] is 3.51%.
For the molecule `O=[N+]([O-])c1ccc2nc(-c3ccccc3)cc(-c3ccccc3)c2c1`, the inhibition of growth at 15.62 µg/mL in the experiment on Candida albicans [1] came to 0%. In addition, the MIC50 against Candida albicans [2] was more than 250 µg/mL; in experiment [7], 125 µg/mL (≈ 383 µM). The results for the MIC80 (against Candida albicans [2]; in experiment [7]) were more than 250 µg/mL and 250 µg/mL (≈ 766 µM), respectively. In addition, the figures for the SC50 in experiment [3] and in experiment [4] were 104 µM and more than 250 µM, respectively. The inhibition of growth at 7.81 µg/mL in the experiment on Candida albicans [5] is 0%. In the experiment on Candida albicans [6], the inhibition of growth at 62.5 µg/mL came out at 5.93%. For the same molecule, the Activity in experiment [8] lay within 45 to 55%. The inhibition of growth at 3.9 µg/mL in the experiment with Candida albicans [9] came out at 0%. The result in [10] was Active. In addition, the inhibition of growth at 31.25 µg/mL in the experiment on Candida albicans [11] came out at 1.57%. Also, the inhibition of growth at 250 µg/mL in the experiment with Candida albicans [12] turned out to be 36.1%. Also, in the experiment on Candida albicans [13], the inhibition of growth at 125 µg/mL was determined as 15.4%.
For `O=[N+]([O-])c1ccc2c(-c3ccccc3)cc(-c3ccccc3)nc2c1`, in the experiment on Candida albicans [1], the inhibition of growth at 15.62 µg/mL amounted to 7.07%. For the same molecule, the MIC50 against Candida albicans [2] turned out to be 250 µg/mL (≈ 766 µM); in experiment [7] it was 125 µg/mL (≈ 383 µM). Also, the MIC80 (with Candida albicans [2]; in experiment [7]) was more than 250 µg/mL in each case. The inhibition of growth at 7.81 µg/mL in the experiment with Candida albicans [5] worked out at 4.97%. For the same molecule, the inhibition of growth at 62.5 µg/mL in the experiment on Candida albicans [6] was determined as 19.8%. Moreover, in the experiment on Candida albicans [9], the inhibition of growth at 3.9 µg/mL is 3.42%. Moreover, the inhibition of growth at 31.25 µg/mL in the experiment on Candida albicans [11] stood at 10.6%. Besides, the inhibition of growth at 250 µg/mL with Candida albicans [12] worked out at 54.8%. This molecule also registered an IC50 in [14] of 559 µM. Further, the inhibition of growth at 125 µg/mL with Candida albicans [13] was found to be 38.5%.
As for `N#Cc1ccc2nc(-c3ccccc3)cc(-c3ccccc3)c2c1`, the inhibition of growth at 15.62 µg/mL with Candida albicans [1] is 9.26%. The values for the MIC50 (in the experiment on Candida albicans [2]; in [7]) were 250 µg/mL (≈ 816 µM) and 125 µg/mL (≈ 408 µM), respectively. The MIC80 in the experiment on Candida albicans [2] is more than 250 µg/mL; in [7] it was 250 µg/mL (≈ 816 µM). Moreover, the SC50 in [3] turned out to be 19.5 µM; in experiment [4], 220 µM. The inhibition of growth at 7.81 µg/mL in the experiment on Candida albicans [5] was 8.25%. In addition, in the experiment on Candida albicans [6], the inhibition of growth at 62.5 µg/mL worked out at 19.7%. In addition, in experiment [8], the Activity lay within 70 to 85%. In addition, the inhibition of growth at 3.9 µg/mL with Candida albicans [9] is 0%. The result in experiment [10] was Active. For the same molecule, the inhibition of growth at 31.25 µg/mL with Candida albicans [11] was found to be 12.7%. Further, the inhibition of growth at 250 µg/mL with Candida albicans [12] stood at 69.9%. In addition, the inhibition of growth at 125 µg/mL in the experiment with Candida albicans [13] is 39%.
Regarding `O=[N+]([O-])c1cccc(-c2cc(-c3ccccc3)c3cc(Br)ccc3n2)c1`, in the experiment with Candida albicans [1], the inhibition of growth at 15.62 µg/mL came to 3.43%. In the experiment with Candida albicans [2], the MIC50 is more than 250 µg/mL and the MIC80 was more than 250 µg/mL. The inhibition of growth at 7.81 µg/mL in the experiment on Candida albicans [5] came out at 0%. In the experiment on Candida albicans [6], the inhibition of growth at 62.5 µg/mL stood at 4.99%. In experiment [7], this molecule returned an MIC50 of more than 250 µg/mL and an MIC80 of more than 250 µg/mL. In [8], the Activity was in the range of 35 to 40%. Moreover, in the experiment with Candida albicans [9], the inhibition of growth at 3.9 µg/mL worked out at 0%. Besides, the inhibition of growth at 31.25 µg/mL in the experiment with Candida albicans [11] came out at 4.86%. Also, the inhibition of growth at 250 µg/mL in the experiment with Candida albicans [12] is 9.14%. The IC50 in experiment [14] came to 8.5 µM. Further, the inhibition of growth at 125 µg/mL in the experiment with Candida albicans [13] was found to be 5.11%.
